The values below come from ChEMBL document CHEMBL1124420, “Structure-activity relationships of pyrimidine nucleosides as antiviral agents for human immunodeficiency virus type 1 in peripheral blood mononuclear cells” (J Med Chem, 1989).

Structures are written as SMILES.

The subject of test [1] is Human immunodeficiency virus 1. Put plainly: Antiviral activity against HIV I strain (LAV) in human peripheral blood mononuclear (PBM) cells. The format is functional, organism-based. Put shortly:
(§1)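 Human PBM cells from normal donors, mitogen-stimulated for 3 days (10⁶ cells/mL), were infected with HIV-1 LAV at about 100 TCID₅₀/mL. Drugs at various concentrations were added about 45 min post-infection, in fungizone-free medium. On day 5, virus was pelleted from the clarified supernatant and its reverse transcriptase activity measured. EC₅₀ came from the median effect method, and active compounds were retested with different donor cells.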

Test [2] can be described thus: Cytotoxic effect in uninfected human peripheral blood mononuclear (PBM) cells.
Test [3] can be described thus: Antiviral activity against HIV I strain (LAV) in human peripheral blood mononuclear (PBM) cells; Range is 0.009 - 0.04. The format is functional. The gist of the method:
as §1

Test [4] is described as follows: Antiviral activity against HIV I strain (LAV) in human peripheral blood mononuclear (PBM) cells; Range is 0.056 - 1.00. The format is functional. The gist of the method: as §1
The nature of test [5]: Antiviral activity against HIV I strain (LAV) in human peripheral blood mononuclear (PBM) cells; Range is 0.18 - 0.46. The format is functional.
Test [6] is described as follows: Antiviral activity against HIV-1 in human peripheral blood mononuclear (PBM) cells. The format is functional. To be noted: read-out: ED50 (the source's name).
In test [7] the test system is Moloney murine leukemia virus. Briefly: Antiviral activity against Moloney murine leukemia virus. The format is functional. The conditions noted are these: read-out: ED50 (the source's name).
The nature of test [8]: Antiviral activity against HIV I strain (LAV) in human peripheral blood mononuclear (PBM) cells; Range is 0.081 - 0.22. The format is functional. Put shortly:
as §1

The nature of test [9]: Antiviral activity against HIV I strain (LAV) in human peripheral blood mononuclear (PBM) cells; Range is 0.66 - 1.19. Format: functional. The gist of the method:
as §1

A short description of test [10]: Antiviral activity against HIV I strain (LAV) in human peripheral blood mononuclear (PBM) cells; Range is 0.002 - 0.009. Format: functional. Put shortly:
as §1

The nature of test [11]: Antiviral activity against HIV I strain (LAV) in human peripheral blood mononuclear (PBM) cells; Range is 68.3 - 79.9. The format is functional. Put shortly: as §1

For `O=c1ccn([C@H]2CC[C@@H](CO)O2)c(=O)[nH]1`, the EC50 in test [1] turned out to be 96.8 µM.
`Cc1cn([C@H]2C[C@H](I)[C@@H](CO)O2)c(=O)[nH]c1=O` returned an EC50 in test [1] of 46.3 µM. Further, the IC50 (in general, the concentration that inhibits the measured activity by half) in test [2] was greater than 100 µM.
For `[N-]=[N+]=N[C@@H]1CC(n2cc(/C=C/Br)c(=O)[nH]c2=O)O[C@@H]1CO` (stereo partly specified), in that order: greater than 100 µM and greater than 100 µM.
For `CCCc1cn(C2C[C@@H](N=[N+]=[N-])[C@@H](CO)O2)c(=O)[nH]c1=O` (stereo partly specified), in that order: 63 µM and greater than 100 µM.
For `CCc1cn(C2C[C@@H](N)[C@@H](CO)O2)c(=O)[nH]c1=O` (stereo partly specified), in that order: 54.9 µM and greater than 100 µM.
In [2], `Cc1cn([C@H]2C=C[C@@H](CO)O2)c(=O)[nH]c1=O` [STAVUDINE] registered an IC50 of 70 µM. In [3], this compound registered an EC50 of 0.009 µM.
As for `[N-]=[N+]=N[C@H]1C[C@H](n2cc(Br)c(=O)[nH]c2=O)O[C@@H]1CO`, the EC50 in [1] was 1.04 µM. Also, in test [2], the IC50 was greater than 100 µM.
The like results for `Cc1cn([C@H]2C[C@H](O)[C@@H](CN=[N+]=[N-])O2)c(=O)[nH]c1=O` were, in that order, 8.6 µM and greater than 100 µM.
In [1], `Nc1ncc([C@H]2CC[C@@H](CO)O2)c(O)n1` had an EC50 greater than 100 µM. Also, the IC50 in test [2] was greater than 100 µM.
The compound `OC[C@@H]1C=C[C@H](c2cnc(O)nc2O)O1` displayed an EC50 in test [1] greater than 100 µM. This compound yielded an IC50 in test [2] greater than 100 µM.
Consider `CCc1cn([C@H]2CC[C@@H](CO)O2)c(=O)[nH]c1=O`, for which, in test [1], the EC50 came to 4.9 µM. The IC50 in test [2] was greater than 100 µM.
In test [2], `CCc1cn([C@H]2C[C@H](N=[N+]=[N-])[C@@H](CO)O2)c(=O)[nH]c1=O` gave an IC50 of 1000 µM. The compound also showed an EC50 in test [4] of 0.056 µM.
Turning to `CCc1cn(C2C[C@@H](I)[C@@H](CO)O2)c(=O)[nH]c1=O` (stereo partly specified), the EC50 in test [1] was 86 µM. Also, the IC50 in test [2] is greater than 100 µM.
Regarding `N[C@H]1C[C@H](n2ccc(=O)[nH]c2=O)O[C@@H]1CO`, the EC50 in test [1] was 60 µM. Further, the IC50 in test [2] is greater than 100 µM.
On to `Cc1cn([C@H]2C[C@H](O)[C@@H](CN)O2)c(=O)[nH]c1=O`, for which the EC50 in test [1] was found to be 77.4 µM. In addition, the IC50 in test [2] was greater than 100 µM.
Regarding `O=c1ccn(C2C[C@@H](I)[C@@H](CO)O2)c(=O)[nH]1` (stereo partly specified), the EC50 in [1] came out at 12.1 µM. This compound also returned an IC50 in test [2] greater than 100 µM.
In [1], `[N-]=[N+]=NC[C@H]1OC(n2ccc(=O)[nH]c2=O)C[C@H]1O` (stereo partly specified) came in with an EC50 greater than 100 µM. Besides, the IC50 in test [2] was greater than 100 µM.
As for `[N-]=[N+]=N[C@@H]1CC(n2cc(I)c(=O)[nH]c2=O)O[C@@H]1CO` (stereo partly specified), the EC50 in [1] stood at 1.14 µM. Moreover, the IC50 in [2] was greater than 100 µM.
The compound `Cc1cn([C@H]2CC[C@@H](CO)O2)c(=O)[nH]c1=O` displayed an EC50 in test [1] of 0.17 µM. Besides, the IC50 in test [2] was greater than 100 µM.
As for `[N-]=[N+]=N[C@H]1C[C@H](n2ccc(=O)[nH]c2=O)O[C@@H]1CO` [NAVURIDINE], the EC50 in test [5] was 0.18 µM; in [6], 0.178 µM; in test [7], 52 µM. This compound also yielded an IC50 in test [2] of 1000 µM.
With `Cc1cn([C@H]2C[C@H](N=[N+]=[N-])[C@@H](CO)O2)c(=O)nc1N`, the IC50 in test [2] was greater than 200 µM. In test [8], this compound returned an EC50 of 0.081 µM.
Compound `[N-]=[N+]=N[C@@H]1CC(c2cnc(O)nc2O)O[C@@H]1CO` (stereo partly specified) returned an EC50 in [1] greater than 100 µM. Further, the IC50 in test [2] is greater than 100 µM.
Compound `Cc1cn([C@H]2C[C@H](N)[C@@H](CO)O2)c(=O)[nH]c1=O` [3-AMINO- 3-DEOXYTHYMIDINE] displayed an EC50 in test [1] greater than 100 µM. This compound also came in with an IC50 in [2] greater than 100 µM.
`[N-]=[N+]=N[C@H]1C[C@H](n2ccc(N)nc2=O)O[C@@H]1CO` displayed an IC50 in test [2] greater than 400 µM. In test [9], this compound registered an EC50 of 0.66 µM.
`CCc1cn(C2C[C@@H](O)[C@@H](CN)O2)c(=O)[nH]c1=O` (stereo partly specified) gave an EC50 in test [1] of 94.3 µM. This compound had an IC50 in [2] greater than 10 µM.
As for `Cc1cn([C@H]2C[C@H](N=[N+]=[N-])[C@@H](CO)O2)c(=O)[nH]c1=O` [ZIDOVUDINE], in [10], the EC50 worked out at 0.002 µM. Further, the IC50 in test [2] is 200 µM.
The compound `CCc1cn([C@H]2C=C[C@@H](CO)O2)c(=O)[nH]c1=O` showed an EC50 in test [1] of 75.7 µM. In addition, in test [2], the IC50 was greater than 100 µM.
The like results for `CCc1cn(C2C[C@@H](O)[C@@H](CN=[N+]=[N-])O2)c(=O)[nH]c1=O` (stereo partly specified) were, in that order, greater than 100 µM and greater than 100 µM.
The like results for `NC[C@H]1OC(n2ccc(=O)[nH]c2=O)C[C@H]1O` (stereo partly specified) were, in that order, greater than 100 µM and greater than 100 µM.
In test [2], `O=c1ccn([C@H]2C=C[C@@H](CO)O2)c(=O)[nH]1` returned an IC50 greater than 100 µM. Besides, in test [11], the EC50 stood at 68.3 µM.
